The compounds below were run against T1, Gastrin/cholecystokinin type B receptor (Mus musculus) (UniProt P56481) (assay: Inhibition of [125I]-labeled CCK-8 sulfate binding to cholecystokinin type B receptor in mouse brain membranes). Conditions: Membrane, concentration not given here.
T1 sequence (whole entry): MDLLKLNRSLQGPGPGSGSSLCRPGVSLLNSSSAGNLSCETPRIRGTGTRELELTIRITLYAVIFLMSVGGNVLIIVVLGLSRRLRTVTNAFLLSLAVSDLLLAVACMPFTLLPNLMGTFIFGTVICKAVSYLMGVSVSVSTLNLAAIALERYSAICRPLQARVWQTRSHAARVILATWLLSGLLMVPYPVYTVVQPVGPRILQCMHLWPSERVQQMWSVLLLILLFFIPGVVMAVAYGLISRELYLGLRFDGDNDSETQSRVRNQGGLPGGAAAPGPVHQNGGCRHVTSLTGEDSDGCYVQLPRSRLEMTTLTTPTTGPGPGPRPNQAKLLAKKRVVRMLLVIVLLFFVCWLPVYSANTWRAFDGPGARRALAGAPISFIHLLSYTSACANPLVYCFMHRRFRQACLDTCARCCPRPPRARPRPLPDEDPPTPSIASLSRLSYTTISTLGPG
Assay type: cell membranes
Method in brief: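 Mouse brain membranes as the CCK-B receptor source, with 125I-labelled CCK-8 sulfate as the radioligand, following the Chang and Lotti method.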

Compound | inhibition [%]
O=c1c2ccccc2nc(CCc2c[nH]c3ccccc23)n1-c1ccccc1C(F)(F)F | 35
O=c1c2ccccc2nc(CCc2c[nH]c3ccccc23)n1-c1ccccc1F | 75
COc1ccccc1-n1c(CCc2c[nH]c3ccccc23)nc2ccccc2c1=O | 74
O=c1c2ccccc2nc(CCc2c[nH]c3ccccc23)n1-c1ccccc1Cl | 44

What follows are compounds tested against T2, Gastrin/cholecystokinin type B receptor (Mus musculus, UniProt P56481) (assay: Inhibition of [125I]CCK-8 sulfate binding to cholecystokinin type B receptor in mouse brain membranes.). Conditions: not given.
T2 sequence (P56481 whole entry): T1 sequence (whole entry)
Assay type: cell membranes

IC50 [nM] | Compound
67 | O=c1c2ccccc2nc(CCc2c[nH]c3ccc(Br)cc23)n1-c1cccc(OC2CCCC2)c1
480 | O=c1c2ccccc2nc(CCc2c[nH]c3ccccc23)n1-c1cccc(C(F)(F)F)c1
58 | CCCOc1cccc(-n2c(CCc3c[nH]c4ccc(Br)cc34)nc3ccccc3c2=O)c1

These compounds were tested against T3, Cholecystokinin receptor type A (Rattus norvegicus) (UniProt P30551) (assay: Inhibition of [3H]-labeled L-364,718 binding to Cholecystokinin type A receptor in rat pancreas). Conditions: concentration not given here.
T3 sequence (whole entry): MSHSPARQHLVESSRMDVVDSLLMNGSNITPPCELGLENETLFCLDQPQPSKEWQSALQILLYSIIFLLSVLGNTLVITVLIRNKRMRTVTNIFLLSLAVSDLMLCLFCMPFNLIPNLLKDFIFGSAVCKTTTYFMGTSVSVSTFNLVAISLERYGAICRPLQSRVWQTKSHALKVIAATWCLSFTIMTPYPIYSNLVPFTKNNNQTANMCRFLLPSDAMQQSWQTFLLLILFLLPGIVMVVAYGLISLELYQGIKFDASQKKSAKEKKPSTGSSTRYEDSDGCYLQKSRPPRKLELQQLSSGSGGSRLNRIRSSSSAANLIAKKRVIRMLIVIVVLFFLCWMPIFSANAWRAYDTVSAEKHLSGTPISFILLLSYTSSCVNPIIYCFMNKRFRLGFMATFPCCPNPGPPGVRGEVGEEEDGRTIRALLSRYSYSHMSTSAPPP

inhibition [%] | Compound
6 | O=c1c2ccccc2nc(CCc2c[nH]c3ccccc23)n1-c1cccc(C(F)(F)F)c1
5 | COc1cccc(-n2c(CCc3c[nH]c4ccc(Br)cc34)nc3ccccc3c2=O)c1
-5 | CCc1cccc(-n2c(CCc3c[nH]c4ccc(Br)cc34)nc3ccccc3c2=O)c1
-6 | CC(C)Oc1cccc(-n2c(CCc3c[nH]c4ccc(Br)cc34)nc3ccccc3c2=O)c1

Source: ChEMBL document CHEMBL1125680, “Quinazolinone cholecystokinin-B receptor ligands” (J Med Chem, 1991)
